According to ChEMBL document CHEMBL1147446, “Antagonists of human CCR5 receptor containing 4-(pyrazolyl)piperidine side chains. Part 3: SAR studies on the benzylpyrazole segment” (Bioorg Med Chem Lett, 2004):

Key:
HeLa [1] = assay: Antiviral activities in a cell culture HIV-1 infectivity inhibition assay using HeLa cells plus 50% normal human serum; assay type: functional
[2] = biological target: C-C chemokine receptor type 5 (Homo sapiens, UniProt P51681); assay: Inhibitory concentration for displacement of [125I]-MIP-1 alpha from recombinant human CC chemokine receptor 5 (CCR5) expressed in CHO cell; assay type: cell-based
Procedure, shortened: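 Competitive binding to CCR5 on CHO cell membranes, read as displacement of [125I]-labeled MIP-1α. IC50 values are means of triplicate determinations. Standard errors were normally <15% within an assay. Assay-to-assay variation was within ±2-fold, judged from a standard compound.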

in vivo [3] = conditions: rat, plasma
in vivo [4] = conditions: rat
HeLa [5] = assay: Antiviral activities in a cell culture HIV-1 infectivity inhibition assay using HeLa cells; assay type: functional; conditions: Homo sapiens
in vivo [6] = conditions: rat; remark: listed apart in the source
[7] = Plasma clearance in dog (dosed as a mixture of five compounds at 0.5 mpk each via iv only); assay type: ADME, organism-based, Canis lupus familiaris; conditions: read-out: Clp
Procedure, shortened: (§1)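 Dogs received a five-compound cassette by iv only, 0.5 mpk of each compound.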

D(3) dopamine receptor [8] = biological target: T1, D(3) dopamine receptor (Homo sapiens, UniProt P35462); assay: (§2) Inhibitory activity against human dopamine receptor D3 at 10 uM
Canis familiaris [9] = assay: […] AUCN in dog ( (dosed as a mixture of five compounds at 0.5 mpk each via iv only); assay type: ADME, organism-based, Canis lupus familiaris; conditions: in vivo
[10] = biological target: Sodium-dependent noradrenaline transporter (Homo sapiens) (UniProt P23975); assay: Inhibitory activity against human adrenergic norepinephrine transporter at 10 uM
[11] = biological target: L-type calcium channel, benzothiazepine site (Rattus norvegicus, UniProt P22002+P27732+Q02485); assay: Inhibition of binding to rat L-type Calcium channel benzothiazepine site at 10 uM; assay type: functional
[12] = biological target: T2, Sodium-dependent dopamine transporter (Homo sapiens, UniProt Q01959); assay: (§3) Inhibitory activity against human dopamine transporter at 10 uM
[13] = (§4) Inhibitory activity against rat Na+ channel site 2 at 10 uM
[14] = In vitro antiviral activity using peripheral blood mononuclear cell (PBMC) HIV-1 spread assay; assay type: functional; conditions: Homo sapiens
[15] = In vitro antiviral activity using peripheral blood mononuclear cell (PBMC) HIV-1 spread assay in presence of 50% normal human serum; assay type: functional
[16] = Half life in dog (dosed as a mixture of five compounds at 0.5 mpk each via iv only); assay type: ADME, organism-based, Canis lupus familiaris; conditions: in vivo; procedure, shortened: as §1
Canis familiaris [17] = assay: […] AUCN in dog (dosed as a mixture of five compounds at 0.5 mpk each via iv only); assay type: ADME, organism-based, Canis lupus familiaris; conditions: in vivo
D(3) dopamine receptor [18] = biological target: T1, D(3) dopamine receptor; assay: as §2; remark: listed apart in the source
[19] = biological target: T2, Sodium-dependent dopamine transporter; assay: as §3; remark: listed apart in the source
Rattus norvegicus = organism: Rattus norvegicus; assay: as §4
[20] = biological target: Voltage-gated inwardly rectifying potassium channel KCNH2 (Homo sapiens, UniProt Q12809); assay: Binding affinity against hERG Voltage-gated potassium channel subunit Kv11.1
Canis familiaris [21] = assay: Oral AUCN in dog (dosed at 0.5 mpk iv ); conditions: in vivo, 0.5 mg/kg
in vivo [22] = conditions: dog
in vivo [23] = conditions: dog, plasma, iv, 0.5 mg/kg

T2 sequence (Q01959 whole entry): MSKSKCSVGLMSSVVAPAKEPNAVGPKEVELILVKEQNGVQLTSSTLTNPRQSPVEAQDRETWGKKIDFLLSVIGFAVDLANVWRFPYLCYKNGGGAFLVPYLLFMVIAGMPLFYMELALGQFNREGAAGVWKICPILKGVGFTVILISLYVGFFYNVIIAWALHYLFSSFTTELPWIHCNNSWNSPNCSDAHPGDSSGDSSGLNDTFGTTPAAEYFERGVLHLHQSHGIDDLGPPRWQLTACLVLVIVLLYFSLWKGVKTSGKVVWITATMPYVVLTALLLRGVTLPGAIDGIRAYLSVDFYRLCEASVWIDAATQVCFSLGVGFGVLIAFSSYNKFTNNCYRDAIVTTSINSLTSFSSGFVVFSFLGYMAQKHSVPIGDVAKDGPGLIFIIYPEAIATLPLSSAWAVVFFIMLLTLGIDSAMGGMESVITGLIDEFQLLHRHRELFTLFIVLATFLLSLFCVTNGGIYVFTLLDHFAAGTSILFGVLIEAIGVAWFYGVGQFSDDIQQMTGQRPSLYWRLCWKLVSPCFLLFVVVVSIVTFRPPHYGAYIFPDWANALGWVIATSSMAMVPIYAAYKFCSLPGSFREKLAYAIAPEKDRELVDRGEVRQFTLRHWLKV
Chain of C-C chemokine receptor type 5 (P51681 whole entry): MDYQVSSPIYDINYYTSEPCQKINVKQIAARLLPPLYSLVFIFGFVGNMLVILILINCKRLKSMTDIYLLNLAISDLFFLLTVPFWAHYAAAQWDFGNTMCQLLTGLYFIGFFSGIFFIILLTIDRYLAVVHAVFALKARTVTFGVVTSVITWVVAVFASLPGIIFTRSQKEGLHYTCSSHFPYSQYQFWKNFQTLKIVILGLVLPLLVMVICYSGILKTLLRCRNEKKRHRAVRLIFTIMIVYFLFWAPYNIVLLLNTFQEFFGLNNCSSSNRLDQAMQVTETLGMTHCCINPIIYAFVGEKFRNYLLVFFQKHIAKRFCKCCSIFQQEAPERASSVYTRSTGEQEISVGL
T1 sequence (P35462 whole entry): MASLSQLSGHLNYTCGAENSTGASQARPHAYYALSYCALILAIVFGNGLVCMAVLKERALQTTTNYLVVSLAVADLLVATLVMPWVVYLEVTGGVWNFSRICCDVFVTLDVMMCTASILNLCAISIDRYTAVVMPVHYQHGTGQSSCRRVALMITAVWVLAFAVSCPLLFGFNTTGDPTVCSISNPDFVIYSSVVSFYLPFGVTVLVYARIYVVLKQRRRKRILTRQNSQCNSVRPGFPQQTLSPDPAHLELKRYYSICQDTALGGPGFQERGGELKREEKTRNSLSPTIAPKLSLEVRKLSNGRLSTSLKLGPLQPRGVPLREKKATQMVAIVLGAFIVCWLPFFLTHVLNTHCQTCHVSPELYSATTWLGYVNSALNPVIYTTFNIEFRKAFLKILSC
Chain of Sodium-dependent noradrenaline transporter (Homo sapiens) (P23975 whole entry): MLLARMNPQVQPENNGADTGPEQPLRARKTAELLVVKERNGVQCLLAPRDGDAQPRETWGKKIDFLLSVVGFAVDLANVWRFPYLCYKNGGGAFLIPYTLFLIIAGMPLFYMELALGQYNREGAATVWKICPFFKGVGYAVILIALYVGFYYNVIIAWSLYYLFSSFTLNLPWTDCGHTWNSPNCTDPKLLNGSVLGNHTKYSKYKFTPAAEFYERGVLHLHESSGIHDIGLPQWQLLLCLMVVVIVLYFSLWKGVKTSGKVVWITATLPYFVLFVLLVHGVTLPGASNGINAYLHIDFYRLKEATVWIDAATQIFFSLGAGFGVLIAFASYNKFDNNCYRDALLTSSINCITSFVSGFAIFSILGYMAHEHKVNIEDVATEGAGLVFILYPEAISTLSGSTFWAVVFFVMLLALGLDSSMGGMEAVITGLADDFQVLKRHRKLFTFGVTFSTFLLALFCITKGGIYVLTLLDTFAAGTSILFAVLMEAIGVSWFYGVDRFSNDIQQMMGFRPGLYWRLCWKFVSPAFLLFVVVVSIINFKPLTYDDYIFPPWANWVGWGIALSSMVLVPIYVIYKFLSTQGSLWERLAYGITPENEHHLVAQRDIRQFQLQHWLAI
Chain of Voltage-gated inwardly rectifying potassium channel KCNH2 (Q12809 whole entry): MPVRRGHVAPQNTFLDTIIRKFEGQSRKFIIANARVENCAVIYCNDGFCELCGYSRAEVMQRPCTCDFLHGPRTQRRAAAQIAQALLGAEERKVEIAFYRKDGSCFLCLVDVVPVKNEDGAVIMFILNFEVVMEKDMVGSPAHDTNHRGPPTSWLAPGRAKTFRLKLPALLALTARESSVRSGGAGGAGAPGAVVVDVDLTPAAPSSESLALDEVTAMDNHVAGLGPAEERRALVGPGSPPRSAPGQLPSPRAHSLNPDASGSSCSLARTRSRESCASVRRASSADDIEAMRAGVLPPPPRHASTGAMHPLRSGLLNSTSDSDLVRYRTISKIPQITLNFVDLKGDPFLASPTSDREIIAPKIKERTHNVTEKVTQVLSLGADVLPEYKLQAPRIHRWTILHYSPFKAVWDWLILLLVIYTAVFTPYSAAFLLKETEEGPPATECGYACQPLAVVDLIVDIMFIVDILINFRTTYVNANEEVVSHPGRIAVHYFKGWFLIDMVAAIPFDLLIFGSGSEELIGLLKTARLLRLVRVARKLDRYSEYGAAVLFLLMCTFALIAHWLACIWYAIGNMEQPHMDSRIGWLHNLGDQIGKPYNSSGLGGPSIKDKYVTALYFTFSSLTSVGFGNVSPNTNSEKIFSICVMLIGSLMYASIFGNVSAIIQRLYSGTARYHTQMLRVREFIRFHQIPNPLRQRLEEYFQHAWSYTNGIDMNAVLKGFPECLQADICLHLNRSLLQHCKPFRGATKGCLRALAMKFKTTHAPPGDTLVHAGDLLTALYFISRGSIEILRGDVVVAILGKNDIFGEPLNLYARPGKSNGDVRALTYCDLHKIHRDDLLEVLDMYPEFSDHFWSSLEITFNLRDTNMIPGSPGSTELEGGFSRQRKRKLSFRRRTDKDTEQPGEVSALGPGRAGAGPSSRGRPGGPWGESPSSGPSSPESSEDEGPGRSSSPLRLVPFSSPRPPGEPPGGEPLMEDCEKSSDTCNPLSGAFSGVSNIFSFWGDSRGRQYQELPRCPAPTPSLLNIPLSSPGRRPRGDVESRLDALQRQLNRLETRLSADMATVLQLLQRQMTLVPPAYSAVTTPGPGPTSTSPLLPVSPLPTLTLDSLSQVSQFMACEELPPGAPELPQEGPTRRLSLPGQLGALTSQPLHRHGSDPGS

Row | Compound | IC50 [2] [nM] | clearance (in vivo [3]) [mL/min/kg] | bioavailability (in vivo [4]) [%] | IC90 (HeLa [5]) [nM] | half-life (in vivo [6]) [h] | IC90 (HeLa [1]) [nM] | further results
1 | CCCCOc1ccc(Cc2cc(C3CCN(C[C@H]4CN([C@@H](C(=O)O)[C@@H](C)CC)C[C@@H]4c4cccc(F)c4)CC3)n(CC)n2)cc1 | 1 | 4.8 | 22 | 0.4 | 1.2 | 11 | 
2 | CCn1nc(Cc2ccc(OC)c(OC)c2)cc1C1CCN(C[C@H]2CN([C@@H](C(=O)O)C(C)(C)C)C[C@@H]2c2cccc(F)c2)CC1 | 1.2 | 2.1 | 33 | < 0.14 | 1.1 | 11 | clearance [7]: 14 mL/min/kg; inhibition (D(3) dopamine receptor [8]): 44%; AUC N (Canis familiaris [9]): 1.9 uM hr dose-1; inhibition [10]: 3%; inhibition at 10 µM [11]: -8%; inhibition [12]: 9%; IC50 [13]: 3200 nM; IC95 [14]: 1.6 nM; IC95 [15]: 31 nM; half-life [16]: 2.1 h
3 | CCn1nc(Cc2ccc(C(F)(F)F)cc2)cc1C1CCN(C[C@H]2CN([C@@H](C(=O)O)C(C)(C)C)C[C@@H]2c2cccc(F)c2)CC1 | 0.3 |  |  | 0.4 |  | 33 | clearance [7]: 5.5 mL/min/kg; AUC N (Canis familiaris [17]): 4.9 uM hr dose-1; half-life [16]: 2.8 h
4 | CCOc1ccc(Cc2cc(C3CCN(C[C@H]4CN([C@@H](C(=O)O)C(C)(C)C)C[C@@H]4c4cccc(F)c4)CC3)n(CC)n2)cc1 | 0.9 | 1.7 | 68 | 0.4 | 1.4 | 33 | clearance [7]: 13 mL/min/kg; AUC N (Canis familiaris [9]): 2.3 uM hr dose-1; half-life [16]: 1.8 h
5 | CCn1nc(Cc2ccc(S(C)(=O)=O)cc2)cc1C1CCN(C[C@H]2CN([C@@H](C(=O)O)C(C)(C)C)C[C@@H]2c2cccc(F)c2)CC1 | 1.6 |  |  | < 0.14 |  | 11 | clearance [7]: 108 mL/min/kg; inhibition (D(3) dopamine receptor [8]): 39%; inhibition (Rattus norvegicus): 7%; AUC N (Canis familiaris [9]): 0.24 uM hr dose-1; inhibition [10]: 13%; inhibition at 10 µM [11]: 15%; inhibition [12]: 36%; IC95 [14]: 6.2 nM; IC95 [15]: 8.1 nM; half-life [16]: 0.55 h
6 | CCn1nc(Cc2ccc(C(C)(C)C)cc2)cc1C1CCN(C[C@H]2CN([C@@H](C(=O)O)C(C)(C)C)C[C@@H]2c2cccc(F)c2)CC1 | 0.4 | 1.1 | 77 | 0.4 | 2.5 | 33 | 
7 | CC[C@H](C)[C@H](C(=O)O)N1C[C@H](CN2CCC(c3cc(Cc4ccc(OC)c(OC)c4)nn3CC)CC2)[C@@H](c2cccc(F)c2)C1 | 1.5 |  |  | 0.4 |  | 33 | inhibition (D(3) dopamine receptor [8]): 35%; inhibition [10]: 15%; inhibition at 10 µM [11]: 36%; inhibition [12]: -4%; IC50 [13]: 7200 nM
8 | CCn1nc(Cc2ccc(-c3ccccc3)cc2)cc1C1CCN(C[C@H]2CN([C@@H](C(=O)O)C3CCCCC3)C[C@@H]2c2cccc(F)c2)CC1 | 0.3 | 5.3 | 18 | 0.4 | 1.3 | 11 | Ki [20]: 400 nM
9 | CCn1nc(Cc2ccc(OC3CCC3)cc2)cc1C1CCN(C[C@H]2CN([C@@H](C(=O)O)C(C)(C)C)C[C@@H]2c2cccc(F)c2)CC1 | 0.7 | 0.62 | 65 | 0.4 | 3.5 | 33 | 
10 | CCn1nc(Cc2ccc(-c3ccccc3)cc2)cc1C1CCN(C[C@H]2CN([C@@H](C(=O)O)C(C)(C)C)C[C@@H]2c2cccc(F)c2)CC1 | 0.6 | 0.23 | 33 | 1.2 | 8.9 | 100 | 
11 | CCn1nc(Cc2ccccc2)cc1C1CCN(C[C@H]2CN([C@@H](C(=O)O)C(C)(C)C)C[C@@H]2c2cccc(F)c2)CC1 |  |  |  |  |  | 100 | AUC N (Canis familiaris [21]): 2.3 µM hr dose-1; clearance [7]: 25 mL/min/kg; AUC N (Canis familiaris [17]): 1.2 uM hr dose-1; half-life (in vivo [22]): 0.64 h; clearance (in vivo [23]): 13 mL/min/kg; half-life [16]: 0.75 h

The next lines start with results.

Row | IC50 [2] [nM] | clearance (in vivo [3]) [mL/min/kg] | bioavailability (in vivo [4]) [%] | IC90 (HeLa [5]) [nM] | half-life (in vivo [6]) [h] | Compound | IC90 (HeLa [1]) [nM] | further results
12 | 0.3 | 1.9 | 36 | < 0.14 | 1 | CC[C@H](C)[C@H](C(=O)O)N1C[C@H](CN2CCC(c3cc(Cc4ccc(OC5CC5)cc4)nn3CC)CC2)[C@@H](c2cccc(F)c2)C1 | 11 | 
13 | 0.3 | 1.6 | 9.2 | 0.4 | 1.4 | CC[C@H](C)[C@H](C(=O)O)N1C[C@H](CN2CCC(c3cc(Cc4ccc(C(C)(C)C)cc4)nn3CC)CC2)[C@@H](c2cccc(F)c2)C1 | 11 | 
14 | 1.3 | 4 | 76 | < 0.14 | 1.1 | CC[C@H](C)[C@H](C(=O)O)N1C[C@H](CN2CCC(c3cc(Cc4ccc(OC(C)(C)C)cc4)nn3CC)CC2)[C@@H](c2cccc(F)c2)C1 | 11 | 
15 | 0.3 | 3.3 | 19 | < 0.14 | 1.18 | CC[C@H](C)[C@H](C(=O)O)N1C[C@H](CN2CCC(c3cc(Cc4ccc(C(C)C)cc4)nn3CC)CC2)[C@@H](c2cccc(F)c2)C1 | 11 | 
16 | 1.1 | 8.8 | 41 | 0.4 | 2.3 | CC[C@H](C)[C@H](C(=O)O)N1C[C@H](CN2CCC(c3cc(Cc4ccc(OC(F)(F)F)cc4)nn3CC)CC2)[C@@H](c2cccc(F)c2)C1 | 33 | clearance [7]: 3.8 mL/min/kg; IC50 (D(3) dopamine receptor [18]): 2700 nM; AUC N (Canis familiaris [9]): 6.8 uM hr dose-1; inhibition [10]: 42%; inhibition at 10 µM [11]: 46%; IC50 [19]: 3600 nM; IC50 [13]: 1200 nM; IC95 [14]: 2.5 nM; IC95 [15]: 20 nM; half-life [16]: 3.1 h
17 | 0.6 | 4.4 | 5.9 | < 0.14 | 0.98 | CCOc1ccc(Cc2cc(C3CCN(C[C@H]4CN([C@@H](C(=O)O)[C@@H](C)CC)C[C@@H]4c4cccc(F)c4)CC3)n(CC)n2)cc1 | 33 | 
18 | 1.3 | 2.7 | 68 | < 0.14 | 1.2 | CC[C@H](C)[C@H](C(=O)O)N1C[C@H](CN2CCC(c3cc(Cc4ccc(OC5CCC5)cc4)nn3CC)CC2)[C@@H](c2cccc(F)c2)C1 | 11 | 
19 | 1.1 | 7.6 | 7.8 | 11 | 0.91 | CCn1nc(Cc2ccc(F)cc2)cc1C1CCN(C[C@H]2CN([C@@H](C(=O)O)C(C)C)C[C@@H]2c2cccc(F)c2)CC1 | > 300 | 
20 | 1.3 |  |  | < 0.14 |  | CCn1nc(Cc2ccc(C#N)cc2)cc1C1CCN(C[C@H]2CN([C@@H](C(=O)O)C(C)(C)C)C[C@@H]2c2cccc(F)c2)CC1 | 3.7 | IC50 (D(3) dopamine receptor [18]): 4000 nM; inhibition (Rattus norvegicus): 44%; inhibition [10]: 23%; inhibition at 10 µM [11]: 1%; inhibition [12]: 17%
21 |  |  | 13 |  | 0.54 | CC[C@H](C)[C@H](C(=O)O)N1C[C@H](CN2CCC(c3cc(Cc4ccccc4)nn3CC)CC2)[C@@H](c2cccc(F)c2)C1 | 100 | Ki [20]: 30000 nM
22 | 0.4 | 0.75 | 26 | < 0.14 | 2.1 | CC[C@@H](C)[C@H](C(=O)O)N1C[C@H](CN2CCC(c3cc(Cc4ccc(OC5CCC5)cc4)nn3CC)CC2)[C@@H](c2cccc(F)c2)C1 | 33 | 
23 | 3.5 | 11 | 5.4 | 3.7 | 0.38 | CCn1nc(Cc2ccc(S(C)(=O)=O)cc2)cc1C1CCN(C[C@H]2CN([C@@H](C(=O)O)C(C)C)C[C@@H]2c2cccc(F)c2)CC1 | 33 | 
24 | 1.6 | 0.97 | 23 | < 0.14 | 2.7 | CC[C@@H](C)[C@H](C(=O)O)N1C[C@H](CN2CCC(c3cc(Cc4ccc(OC(C)(C)C)cc4)nn3CC)CC2)[C@@H](c2cccc(F)c2)C1 | 3.7 | 
25 | 0.3 | 0.32 | 26 | < 0.14 | 5.7 | CCn1nc(Cc2ccc(-c3ccccc3)cc2)cc1C1CCN(C[C@H]2CN([C@@H](C(=O)O)C(C)C)C[C@@H]2c2cccc(F)c2)CC1 | 100 | 
26 |  |  |  |  | 1.4 | CCn1nc(Cc2ccccc2)cc1C1CCN(C[C@H]2CN([C@@H](C(=O)O)C(C)C)C[C@@H]2c2cccc(F)c2)CC1 | 300 | inhibition (D(3) dopamine receptor [8]): 45%; inhibition (Rattus norvegicus): 32%; inhibition [10]: 21%; inhibition at 10 µM [11]: -3%; inhibition [12]: 15%
